The values below come from ChEMBL document CHEMBL1240503, “Design, synthesis and biological evaluation of new (E)- and (Z)-1,2,3-triaryl-2-propen-1-ones as selective COX-2 inhibitors” (Eur J Med Chem, 2010).

The structures appear in SMILES notation. pIC50: −log10 of the molar value.

The target in the experiment is T1, Prostaglandin G/H synthase 1 (Ovis aries, UniProt P05979).
T1 sequence (P05979 whole entry): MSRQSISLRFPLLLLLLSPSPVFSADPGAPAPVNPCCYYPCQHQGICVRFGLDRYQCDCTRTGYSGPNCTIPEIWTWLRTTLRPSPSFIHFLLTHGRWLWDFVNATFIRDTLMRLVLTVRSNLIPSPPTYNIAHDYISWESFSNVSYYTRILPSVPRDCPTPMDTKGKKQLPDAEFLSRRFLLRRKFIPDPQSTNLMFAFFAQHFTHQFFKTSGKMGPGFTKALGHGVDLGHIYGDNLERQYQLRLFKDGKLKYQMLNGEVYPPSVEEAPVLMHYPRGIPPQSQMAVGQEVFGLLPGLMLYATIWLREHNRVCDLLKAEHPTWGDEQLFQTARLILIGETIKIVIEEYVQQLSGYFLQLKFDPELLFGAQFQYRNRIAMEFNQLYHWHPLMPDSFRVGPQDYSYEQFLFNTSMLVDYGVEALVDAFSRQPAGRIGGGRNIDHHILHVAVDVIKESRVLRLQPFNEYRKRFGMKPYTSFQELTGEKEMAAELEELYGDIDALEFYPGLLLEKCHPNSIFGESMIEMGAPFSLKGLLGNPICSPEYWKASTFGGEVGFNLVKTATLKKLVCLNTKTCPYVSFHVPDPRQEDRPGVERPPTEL
The experiment in a line: Inhibition of ovine COX1 by chemiluminescence assay. In outline: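 Enzyme activity read as arachidonate-induced luminescence, taken as a real-time index of COX catalytic turnover; inhibition measured as loss of this luminescence signal.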
As for `COc1ccc(/C=C(/C(=O)c2ccc(S(C)(=O)=O)cc2)c2ccccc2)cc1`, the pIC50 (as a rule, the negative decadic logarithm of the IC50, by convention in mol/L) was 4.97. `CS(=O)(=O)c1ccc(C(=O)/C(=C\c2ccccc2)c2ccccc2)cc1` gave a negative logarithm of the IC50 (pIC50) of 4.85.

`CS(=O)(=O)c1ccc(C(=O)/C(=C/c2ccc(O)cc2)c2ccccc2)cc1`: the pIC50 is 4.84. Molecule `CS(=O)(=O)c1ccc(C(=O)/C(=C/c2ccccc2)c2ccccc2)cc1` showed a pIC50 of 4.88. In turn, `CS(=O)(=O)c1ccc(C(=O)C(=Cc2ccncc2)c2ccccc2)cc1` (mixture of isomers) gave a pIC50 of 4.91.

`COc1ccc(/C=C(\C(=O)c2ccc(S(C)(=O)=O)cc2)c2ccccc2)cc1`: the negative logarithm of the IC50 (pIC50) is 4.74.

Regarding `CS(=O)(=O)c1ccc(C(=O)/C(=C/c2cccs2)c2ccccc2)cc1`, the pIC50 was 4.88. In the case of `Cc1ccc(/C=C(/C(=O)c2ccc(S(C)(=O)=O)cc2)c2ccccc2)cc1`, the negative-log IC50 (pIC50) is 4.98.

`CS(=O)(=O)c1ccc(C(=O)/C(=C\c2ccc(F)cc2)c2ccccc2)cc1`: the pIC50 is 4.51. In the case of `Cc1ccc(/C=C(\C(=O)c2ccc(S(C)(=O)=O)cc2)c2ccccc2)cc1` it was 4.91. In the case of `CS(=O)(=O)c1ccc(C(=O)/C(=C/c2ccc(F)cc2)c2ccccc2)cc1` it was 4.90.
